In ChEMBL document CHEMBL4190234, “Design, synthesis and anticancer activity of new monastrol analogues bearing 1,3,4-oxadiazole moiety” (Eur J Med Chem, 2017):

How the values were obtained:
Format in all cases: functional
HCC 2998 = test: Growth inhibition of human HCC2998 cells at 10 uM incubated for 48 hrs by sulforhodamine B assay relative to control; details: HCC 2998, 48 h, read-out: GI
Summary of the method: (§1)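 Single-dose screen at 10 μM final: cells in RPMI 1640, 5% FBS, 2 mM L-glutamine, plated 5,000–40,000/well, preincubated 24 h at 37°C, 5% CO2; drug 48 h; adherent cells fixed with 10% TCA, suspension cells with 16% TCA; SRB stain, absorbance 515 nm; percentage growth versus untreated control, with time-zero plates.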

HOP-92 = test: Growth inhibition of human HOP92 cells at 10 uM incubated for 48 hrs by sulforhodamine B assay relative to control; details: HOP-92, 48 h, read-out: GI; summary of the method: as §1
NCI-H522 = test: Growth inhibition of human NCI-H522 cells at 10 uM incubated for 48 hrs by sulforhodamine B assay relative to control; details: NCI-H522, 48 h, read-out: GI; summary of the method: as §1
SF-268 = test: Growth inhibition of human SF268 cells at 10 uM incubated for 48 hrs by sulforhodamine B assay relative to control; details: SF-268, 48 h, read-out: GI
Summary of the method: (§2)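 NCI single-dose screen: cells grown in RPMI 1640 with 5% FBS and 2 mM L-glutamine, plated at 5,000–40,000 cells/well and preincubated 24 h at 37 °C, 5% CO2. Compounds taken from DMSO stock and tested at final 10 µM for 48 h. Cells fixed with TCA, stained with 0.4% SRB, absorbance read at 515 nm. Percentage growth calculated against untreated controls; controls held DMSO at the same dilution.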

SNB-75 = test: Growth inhibition of human SNB75 cells at 10 uM incubated for 48 hrs by sulforhodamine B assay relative to control; details: SNB-75, 48 h, read-out: GI; summary of the method: as §2
M14 = test: Growth inhibition of human M14 cells at 10 uM incubated for 48 hrs by sulforhodamine B assay relative to control; details: M14, 48 h, read-out: GI; summary of the method: as §1
RPMI-8226 = test: Growth inhibition of human RPMI8226 cells at 10 uM incubated for 48 hrs by sulforhodamine B assay relative to control; details: RPMI-8226, 48 h, read-out: GI; summary of the method: as §1
KM12 = test: Growth inhibition of human KM12 cells at 10 uM incubated for 48 hrs by sulforhodamine B assay relative to control; details: KM12, 48 h, read-out: GI; summary of the method: as §1
SF-539 = test: Growth inhibition of human SF539 cells at 10 uM incubated for 48 hrs by sulforhodamine B assay relative to control; details: SF-539, 48 h, read-out: GI; summary of the method: as §2
LOX IMVI = test: Growth inhibition of human LOXIMVI cells at 10 uM incubated for 48 hrs by sulforhodamine B assay relative to control; details: read-out: GI; summary of the method: as §1
HL-60(TB) = test: Growth inhibition of human HL-60(TB) cells at 10 uM incubated for 48 hrs by sulforhodamine B assay relative to control; details: HL-60, 48 h, read-out: GI
Summary of the method: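 Single dose of 10 µM in the NCI ~60-line panel. Cells grown in RPMI 1640 with 5% FBS and 2 mM L-glutamine, plated and pre-incubated 24 h, then exposed 48 h at 37°C under 5% CO2. Suspension cells fixed with TCA (16% final) and stained with sulforhodamine B, A515 read. Reported as percent growth versus untreated control and as GI%.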

CAKI-1 = test: Growth inhibition of human Caki1 cells at 10 uM incubated for 48 hrs by sulforhodamine B assay relative to control; details: CAKI-1, 48 h, read-out: GI; summary of the method: as §1
OVCAR-3 = test: Growth inhibition of human OVCAR3 cells at 10 uM incubated for 48 hrs by sulforhodamine B assay relative to control; details: OVCAR-3, 48 h, read-out: GI; summary of the method: as §1
NCI/ADR-RES = test: Growth inhibition of human NCI/ADR-RES cells at 10 uM incubated for 48 hrs by sulforhodamine B assay relative to control; details: read-out: GI; summary of the method: as §1
HCT-15 = test: Growth inhibition of human HCT15 cells at 10 uM incubated for 48 hrs by sulforhodamine B assay relative to control; details: HCT-15, 48 h, read-out: GI; summary of the method: as §1
EKVX = test: Growth inhibition of human EKVX cells at 10 uM incubated for 48 hrs by sulforhodamine B assay relative to control; details: read-out: GI; summary of the method: as §1
MOLT-4 = test: Growth inhibition of human MOLT4 cells at 10 uM incubated for 48 hrs by sulforhodamine B assay relative to control; details: MOLT-4, 48 h, read-out: GI; summary of the method: as §1
SK-MEL-5 = test: Growth inhibition of human SK-MEL-5 cells at 10 uM incubated for 48 hrs by sulforhodamine B assay relative to control; details: SK-MEL-5, 48 h, read-out: GI; summary of the method: as §2
OVCAR-5 = test: Growth inhibition of human OVCAR5 cells at 10 uM incubated for 48 hrs by sulforhodamine B assay relative to control; details: OVCAR-5, 48 h, read-out: GI; summary of the method: as §1
NCI-H23 = test: Growth inhibition of human NCI-H23 cells at 10 uM incubated for 48 hrs by sulforhodamine B assay relative to control; details: NCI-H23, 48 h, read-out: GI; summary of the method: as §1
NCI-H322M = test: Growth inhibition of human NCI-H322M cells at 10 uM incubated for 48 hrs by sulforhodamine B assay relative to control; details: read-out: GI; summary of the method: as §1
DU-145 = test: Growth inhibition of human DU145 cells at 10 uM incubated for 48 hrs by sulforhodamine B assay relative to control; details: DU-145, 48 h, read-out: GI; summary of the method: as §1
RXF 393 = test: Growth inhibition of human RXF393 cells at 10 uM incubated for 48 hrs by sulforhodamine B assay relative to control; details: RXF 393, 48 h, read-out: GI; summary of the method: as §1
OVCAR-4 = test: Growth inhibition of human OVCAR4 cells at 10 uM incubated for 48 hrs by sulforhodamine B assay relative to control; details: OVCAR-4, 48 h, read-out: GI; summary of the method: as §1
SK-OV-3 = test: Growth inhibition of human SKOV3 cells at 10 uM incubated for 48 hrs by sulforhodamine B assay relative to control; details: SK-OV-3, 48 h, read-out: GI; summary of the method: as §2
UO-31 = test: Growth inhibition of human UO31 cells at 10 uM incubated for 48 hrs by sulforhodamine B assay relative to control; details: UO-31, 48 h, read-out: GI; summary of the method: as §2
NCI-H460 = test: Growth inhibition of human NCI-H460 cells at 10 uM incubated for 48 hrs by sulforhodamine B assay relative to control; details: NCI-H460, 48 h, read-out: GI; summary of the method: as §1
ACHN = test: Growth inhibition of human ACHN cells at 10 uM incubated for 48 hrs by sulforhodamine B assay relative to control; details: read-out: GI; summary of the method: as §1
K562 = test: Growth inhibition of human K562 cells at 10 uM incubated for 48 hrs by sulforhodamine B assay relative to control; details: K562, 48 h, read-out: GI; summary of the method: as §1
TK-10 = test: Growth inhibition of human TK10 cells at 10 uM incubated for 48 hrs by sulforhodamine B assay relative to control; details: TK-10, 48 h, read-out: GI; summary of the method: as §2

Row | Structure (SMILES) | inhibition of growth at 10 µM (HCC 2998) | inhibition of growth at 10 µM (HOP-92) | inhibition of growth at 10 µM (NCI-H522) | inhibition of growth at 10 µM (SF-268) | inhibition of growth at 10 µM (SNB-75) | inhibition of growth at 10 µM (M14) | inhibition of growth at 10 µM (RPMI-8226) | inhibition of growth at 10 µM (KM12) | inhibition of growth at 10 µM (SF-539) | inhibition of growth at 10 µM (LOX IMVI) | inhibition of growth at 10 µM (HL-60(TB)) | inhibition of growth at 10 µM (CAKI-1) | inhibition of growth at 10 µM (OVCAR-3) | inhibition of growth at 10 µM (NCI/ADR-RES) | inhibition of growth at 10 µM (HCT-15) | inhibition of growth at 10 µM (EKVX) | inhibition of growth at 10 µM (MOLT-4) | inhibition of growth at 10 µM (SK-MEL-5) | inhibition of growth at 10 µM (OVCAR-5) | inhibition of growth at 10 µM (NCI-H23) | further results
1 | CCOC(=O)C1=C(C)NC(SCc2nnc(-c3ccc(Cl)cc3)o2)=NC1c1ccccc1 (stereo not given) | < 10% | 40.1% | 54.1% | < 10% | < 10% | 19.5% | 27.3% | 10.3% | < 10% | 11.1% | 38% | 22.3% | < 10% | < 10% | 21.8% | 14.8% | 31.3% | < 10% | < 10% | < 10% | inhibition of growth at 10 µM (NCI-H322M): < 10%; inhibition of growth at 10 µM (DU-145): < 10%; inhibition of growth at 10 µM (RXF 393): < 10%; inhibition of growth at 10 µM (OVCAR-4): < 10%; inhibition of growth at 10 µM (SK-OV-3): 25.6%; inhibition of growth at 10 µM (UO-31): 19.4%; inhibition of growth at 10 µM (NCI-H460): < 10%; inhibition of growth at 10 µM (ACHN): < 10%; inhibition of growth at 10 µM (K562): 25.2%; inhibition of growth at 10 µM (TK-10): 30.8%
2 | CC(=O)C1=C(C)NC(SCc2nnc(-c3ccc(C)cc3)o2)=NC1c1ccc(F)cc1 (stereo not given) | < 10% | < 10% | 14.1% | < 10% | < 10% | < 10% | 16.3% | < 10% | < 10% | < 10% | 19.2% | 12% | < 10% | < 10% | < 10% | < 10% | < 10% | < 10% | 10.4% | < 10% | inhibition of growth at 10 µM (NCI-H322M): < 10%; inhibition of growth at 10 µM (DU-145): < 10%; inhibition of growth at 10 µM (RXF 393): < 10%; inhibition of growth at 10 µM (OVCAR-4): < 10%; inhibition of growth at 10 µM (SK-OV-3): < 10%; inhibition of growth at 10 µM (UO-31): 16.4%; inhibition of growth at 10 µM (NCI-H460): < 10%; inhibition of growth at 10 µM (ACHN): < 10%; inhibition of growth at 10 µM (K562): < 10%; inhibition of growth at 10 µM (TK-10): 14.4%
3 | COc1ccc(-c2nnc(CSC3=NC(c4ccc(F)cc4)C(C(C)=O)=C(C)N3)o2)cc1 (stereo not given) | < 10% | 16.5% | 18% | < 10% | 17.3% | 13.4% | 14% | < 10% | < 10% | < 10% | 15.2% | 29.9% | < 10% | < 10% | < 10% | < 10% | 10.9% | < 10% | < 10% | < 10% | inhibition of growth at 10 µM (NCI-H322M): < 10%; inhibition of growth at 10 µM (DU-145): < 10%; inhibition of growth at 10 µM (RXF 393): < 10%; inhibition of growth at 10 µM (OVCAR-4): 12.2%; inhibition of growth at 10 µM (SK-OV-3): 18.3%; inhibition of growth at 10 µM (UO-31): 29.7%; inhibition of growth at 10 µM (NCI-H460): < 10%; inhibition of growth at 10 µM (ACHN): < 10%; inhibition of growth at 10 µM (K562): < 10%; inhibition of growth at 10 µM (TK-10): < 10%
4 | CC(=O)C1=C(C)NC(SCc2nnc(-c3ccc(Cl)cc3)o2)=NC1c1ccc(Cl)cc1 (stereo not given) | < 10% | 26.5% | 20.9% | < 10% | 28.1% | < 10% | 32.9% | < 10% | < 10% | < 10% | 40.3% | 21.1% | < 10% | < 10% | 11% | < 10% | 24.4% | < 10% | < 10% | < 10% | inhibition of growth at 10 µM (NCI-H322M): 12%; inhibition of growth at 10 µM (DU-145): < 10%; inhibition of growth at 10 µM (RXF 393): < 10%; inhibition of growth at 10 µM (OVCAR-4): < 10%; inhibition of growth at 10 µM (SK-OV-3): < 10%; inhibition of growth at 10 µM (UO-31): 43.6%; inhibition of growth at 10 µM (NCI-H460): < 10%; inhibition of growth at 10 µM (ACHN): 13.5%; inhibition of growth at 10 µM (K562): 11.1%; inhibition of growth at 10 µM (TK-10): 13.1%
